Source: ChEMBL document CHEMBL5653631, “A Potent and Selective ULK1 Inhibitor Suppresses Autophagy and Sensitizes Cancer Cells to Nutrient Stress” (iScience, 2018)
One block for each compound: values may come before it.

Tests used:
[1] = biological target: T1, Serine/threonine-protein kinase BRSK2 (Homo sapiens) (UniProt Q8IWQ3); test: Inhibition of human recombinant BRSK2 at 500 nM in presence of ATP by radiometric assay relative to control
T1 sequence (whole entry): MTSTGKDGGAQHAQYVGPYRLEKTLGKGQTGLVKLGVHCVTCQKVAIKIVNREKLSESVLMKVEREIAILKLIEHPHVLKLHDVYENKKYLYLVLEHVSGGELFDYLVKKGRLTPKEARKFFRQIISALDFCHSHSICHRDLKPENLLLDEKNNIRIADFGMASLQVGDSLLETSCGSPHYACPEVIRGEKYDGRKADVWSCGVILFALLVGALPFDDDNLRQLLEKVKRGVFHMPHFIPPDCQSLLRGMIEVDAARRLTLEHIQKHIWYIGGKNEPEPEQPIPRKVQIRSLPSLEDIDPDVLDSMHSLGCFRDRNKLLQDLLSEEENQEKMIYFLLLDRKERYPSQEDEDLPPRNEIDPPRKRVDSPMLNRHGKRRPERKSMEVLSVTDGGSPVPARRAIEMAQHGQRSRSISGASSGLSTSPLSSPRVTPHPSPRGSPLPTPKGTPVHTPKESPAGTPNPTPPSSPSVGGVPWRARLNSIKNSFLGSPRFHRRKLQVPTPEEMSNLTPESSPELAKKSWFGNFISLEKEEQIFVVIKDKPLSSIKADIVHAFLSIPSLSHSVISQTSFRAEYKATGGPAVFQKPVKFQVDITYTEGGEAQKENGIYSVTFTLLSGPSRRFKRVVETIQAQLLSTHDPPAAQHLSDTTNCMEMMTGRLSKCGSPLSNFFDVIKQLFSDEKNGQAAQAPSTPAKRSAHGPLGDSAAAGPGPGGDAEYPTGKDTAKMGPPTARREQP
Outline: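 Recombinant human kinase panel (327 kinases) run as radiometric activity assays, each kinase in duplicate at one compound concentration. Activity remaining expressed relative to vehicle control; percent inhibition taken as 100% minus % activity remaining.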

[2] = biological target: Death-associated protein kinase 3 (Homo sapiens) (UniProt O43293); test: Inhibition of human recombinant DAPK3 at 500 nM related to control ULK1
[3] = biological target: T2, Tyrosine-protein kinase ITK/TSK (Homo sapiens) (UniProt Q08881); test: Inhibition of human recombinant ITK at 500 nM related to control ULK1
T2 sequence (whole entry): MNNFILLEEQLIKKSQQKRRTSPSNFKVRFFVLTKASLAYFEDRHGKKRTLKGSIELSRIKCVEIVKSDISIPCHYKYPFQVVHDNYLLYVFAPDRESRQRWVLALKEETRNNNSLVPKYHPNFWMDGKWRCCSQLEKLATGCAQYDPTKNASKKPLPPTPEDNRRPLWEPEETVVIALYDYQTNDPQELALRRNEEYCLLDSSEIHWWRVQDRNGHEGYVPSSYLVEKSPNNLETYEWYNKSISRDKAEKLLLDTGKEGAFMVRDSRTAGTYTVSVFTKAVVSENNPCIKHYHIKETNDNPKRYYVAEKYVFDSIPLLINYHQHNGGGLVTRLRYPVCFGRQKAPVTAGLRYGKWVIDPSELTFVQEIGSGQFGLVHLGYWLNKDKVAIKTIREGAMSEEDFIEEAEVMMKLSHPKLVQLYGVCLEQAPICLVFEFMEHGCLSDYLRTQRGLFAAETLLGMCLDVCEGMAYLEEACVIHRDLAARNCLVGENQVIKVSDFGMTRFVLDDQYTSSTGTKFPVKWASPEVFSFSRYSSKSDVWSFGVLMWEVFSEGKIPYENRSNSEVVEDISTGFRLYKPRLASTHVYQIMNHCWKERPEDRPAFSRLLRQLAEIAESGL

[4] = biological target: T3, Inhibitor of nuclear factor kappa-B kinase subunit epsilon (Homo sapiens) (UniProt Q14164); test: Inhibition of human recombinant IKKe at 15 nM in presence of ATP by radiometric assay relative to control
T3 sequence (whole entry): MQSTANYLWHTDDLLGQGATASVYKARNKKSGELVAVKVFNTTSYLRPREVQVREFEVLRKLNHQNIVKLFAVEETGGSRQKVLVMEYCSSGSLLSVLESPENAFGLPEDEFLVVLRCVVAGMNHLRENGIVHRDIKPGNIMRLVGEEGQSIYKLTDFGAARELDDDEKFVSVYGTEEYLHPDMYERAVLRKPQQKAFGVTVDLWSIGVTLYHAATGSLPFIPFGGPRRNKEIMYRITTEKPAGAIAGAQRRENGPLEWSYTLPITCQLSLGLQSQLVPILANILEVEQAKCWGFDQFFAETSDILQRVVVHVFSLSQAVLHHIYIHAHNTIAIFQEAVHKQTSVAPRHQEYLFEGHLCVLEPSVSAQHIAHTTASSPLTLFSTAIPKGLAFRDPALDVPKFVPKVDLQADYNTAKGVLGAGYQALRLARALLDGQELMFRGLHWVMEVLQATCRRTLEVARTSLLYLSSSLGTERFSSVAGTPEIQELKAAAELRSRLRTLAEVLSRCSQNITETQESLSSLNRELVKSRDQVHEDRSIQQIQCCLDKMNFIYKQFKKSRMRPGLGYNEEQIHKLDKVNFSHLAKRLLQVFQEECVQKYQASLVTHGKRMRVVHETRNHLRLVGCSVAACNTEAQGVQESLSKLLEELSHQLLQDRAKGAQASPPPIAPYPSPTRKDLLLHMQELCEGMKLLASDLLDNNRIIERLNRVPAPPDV

[5] = biological target: Tyrosine-protein kinase SYK (Homo sapiens) (UniProt P43405); test: Inhibition of human recombinant SYK at 15 nM in presence of ATP by radiometric assay relative to control
[6] = biological target: Bone morphogenetic protein receptor type-1B (Homo sapiens) (UniProt O00238); test: Inhibition of human recombinant BMPR1B at 15 nM in presence of ATP by radiometric assay relative to control
Outline: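 Part of a radiometric in vitro activity panel of 327 recombinant human kinases. Each kinase was tested in duplicate at one inhibitor concentration. Activity remaining was expressed as a percentage of the vehicle control, and percent inhibition was taken as 100 minus that value.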

[7] = biological target: Cyclin-dependent kinase 6 (Homo sapiens) (UniProt Q00534); test: Inhibition of human recombinant CDK6 at 40 nM related to control ULK1
[8] = biological target: Ribosomal protein S6 kinase alpha-3 (Homo sapiens) (UniProt P51812); test: Inhibition of human recombinant RSK2 at 40 nM in presence of ATP by radiometric assay relative to control
[9] = biological target: Cyclin-dependent kinase 13 (Homo sapiens) (UniProt Q14004); test: Inhibition of human recombinant CHED at 40 nM related to control ULK1
[10] = biological target: Tyrosine-protein kinase Lck (Homo sapiens) (UniProt P06239); test: Inhibition of human recombinant LCK at 40 nM in presence of ATP by radiometric assay relative to control
[11] = biological target: Hepatocyte growth factor receptor MET (Homo sapiens) (UniProt P08581); test: Inhibition of human recombinant MET at 40 nM in presence of ATP by radiometric assay relative to control
Sequence of Hepatocyte growth factor receptor MET (Homo sapiens) (P08581 whole entry, looked up): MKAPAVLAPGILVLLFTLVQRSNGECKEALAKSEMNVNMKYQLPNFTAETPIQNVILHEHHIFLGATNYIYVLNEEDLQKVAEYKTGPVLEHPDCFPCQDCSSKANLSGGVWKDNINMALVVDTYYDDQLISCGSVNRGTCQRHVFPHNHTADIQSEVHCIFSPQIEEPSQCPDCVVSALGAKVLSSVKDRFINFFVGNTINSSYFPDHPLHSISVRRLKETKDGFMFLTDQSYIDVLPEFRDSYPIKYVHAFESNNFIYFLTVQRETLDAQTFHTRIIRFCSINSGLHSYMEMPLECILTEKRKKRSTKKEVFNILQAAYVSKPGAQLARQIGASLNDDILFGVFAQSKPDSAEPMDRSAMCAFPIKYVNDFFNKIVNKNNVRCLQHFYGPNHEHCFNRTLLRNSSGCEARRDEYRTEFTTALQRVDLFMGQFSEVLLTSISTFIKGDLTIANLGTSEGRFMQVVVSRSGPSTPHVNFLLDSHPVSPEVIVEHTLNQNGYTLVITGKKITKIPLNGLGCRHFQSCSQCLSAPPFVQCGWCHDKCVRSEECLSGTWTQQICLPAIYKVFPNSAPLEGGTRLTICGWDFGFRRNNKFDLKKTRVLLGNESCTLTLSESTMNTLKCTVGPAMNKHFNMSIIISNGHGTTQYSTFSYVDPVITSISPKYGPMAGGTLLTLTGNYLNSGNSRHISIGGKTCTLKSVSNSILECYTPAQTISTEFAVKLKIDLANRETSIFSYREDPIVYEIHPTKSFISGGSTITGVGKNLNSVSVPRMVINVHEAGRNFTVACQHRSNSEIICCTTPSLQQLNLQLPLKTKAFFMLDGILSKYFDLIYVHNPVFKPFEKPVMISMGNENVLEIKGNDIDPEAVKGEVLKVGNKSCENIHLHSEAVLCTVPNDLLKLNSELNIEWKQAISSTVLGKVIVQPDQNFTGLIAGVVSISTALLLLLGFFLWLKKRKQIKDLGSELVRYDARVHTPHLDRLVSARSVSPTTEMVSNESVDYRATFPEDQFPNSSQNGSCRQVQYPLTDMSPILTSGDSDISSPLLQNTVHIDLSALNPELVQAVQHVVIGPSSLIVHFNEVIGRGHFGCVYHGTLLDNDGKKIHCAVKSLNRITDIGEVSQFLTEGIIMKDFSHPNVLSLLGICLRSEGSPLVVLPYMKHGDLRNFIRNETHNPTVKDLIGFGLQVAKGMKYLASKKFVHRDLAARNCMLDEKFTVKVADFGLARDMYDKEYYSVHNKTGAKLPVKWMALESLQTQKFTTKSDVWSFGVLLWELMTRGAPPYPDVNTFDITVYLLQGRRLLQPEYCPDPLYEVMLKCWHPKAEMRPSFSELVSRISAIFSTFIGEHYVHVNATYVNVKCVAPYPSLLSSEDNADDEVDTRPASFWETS

Sequence of Cyclin-dependent kinase 6 (Homo sapiens) (Q00534 whole entry): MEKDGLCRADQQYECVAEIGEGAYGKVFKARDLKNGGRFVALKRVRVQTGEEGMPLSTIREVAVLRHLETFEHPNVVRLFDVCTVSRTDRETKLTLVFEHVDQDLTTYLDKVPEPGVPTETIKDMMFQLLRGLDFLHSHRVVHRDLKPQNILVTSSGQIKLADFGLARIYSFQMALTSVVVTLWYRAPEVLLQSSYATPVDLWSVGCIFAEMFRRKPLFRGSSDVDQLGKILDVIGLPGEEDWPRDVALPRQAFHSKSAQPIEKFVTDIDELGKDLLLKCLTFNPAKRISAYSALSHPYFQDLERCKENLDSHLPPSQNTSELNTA
Sequence of Bone morphogenetic protein receptor type-1B (Homo sapiens) (O00238 whole entry): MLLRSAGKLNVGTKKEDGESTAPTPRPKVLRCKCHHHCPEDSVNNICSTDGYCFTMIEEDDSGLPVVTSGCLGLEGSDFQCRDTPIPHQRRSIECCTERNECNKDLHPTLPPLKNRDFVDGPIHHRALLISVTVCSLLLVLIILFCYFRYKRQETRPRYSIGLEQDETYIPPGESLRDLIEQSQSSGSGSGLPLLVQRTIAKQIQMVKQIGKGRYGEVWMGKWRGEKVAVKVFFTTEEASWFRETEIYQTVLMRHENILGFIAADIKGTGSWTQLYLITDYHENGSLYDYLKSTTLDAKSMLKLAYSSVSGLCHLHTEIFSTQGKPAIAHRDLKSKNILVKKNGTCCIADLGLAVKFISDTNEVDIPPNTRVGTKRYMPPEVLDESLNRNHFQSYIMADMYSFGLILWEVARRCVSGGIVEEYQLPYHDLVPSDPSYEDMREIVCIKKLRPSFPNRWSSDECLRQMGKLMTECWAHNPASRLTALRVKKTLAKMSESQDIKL
Sequence of Death-associated protein kinase 3 (Homo sapiens) (O43293 whole entry, looked up): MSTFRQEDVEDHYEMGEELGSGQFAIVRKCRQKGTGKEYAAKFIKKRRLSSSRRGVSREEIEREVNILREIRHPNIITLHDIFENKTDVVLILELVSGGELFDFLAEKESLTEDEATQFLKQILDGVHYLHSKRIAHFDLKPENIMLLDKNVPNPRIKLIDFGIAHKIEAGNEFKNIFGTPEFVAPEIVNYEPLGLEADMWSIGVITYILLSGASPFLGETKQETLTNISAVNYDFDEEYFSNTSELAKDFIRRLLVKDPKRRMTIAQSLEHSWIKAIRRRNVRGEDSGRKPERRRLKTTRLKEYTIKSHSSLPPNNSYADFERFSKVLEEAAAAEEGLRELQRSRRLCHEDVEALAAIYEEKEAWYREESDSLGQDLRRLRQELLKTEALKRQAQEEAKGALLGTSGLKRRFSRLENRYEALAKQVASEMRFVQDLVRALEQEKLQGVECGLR
Sequence of Tyrosine-protein kinase Lck (Homo sapiens) (P06239 2-509 limits assumed): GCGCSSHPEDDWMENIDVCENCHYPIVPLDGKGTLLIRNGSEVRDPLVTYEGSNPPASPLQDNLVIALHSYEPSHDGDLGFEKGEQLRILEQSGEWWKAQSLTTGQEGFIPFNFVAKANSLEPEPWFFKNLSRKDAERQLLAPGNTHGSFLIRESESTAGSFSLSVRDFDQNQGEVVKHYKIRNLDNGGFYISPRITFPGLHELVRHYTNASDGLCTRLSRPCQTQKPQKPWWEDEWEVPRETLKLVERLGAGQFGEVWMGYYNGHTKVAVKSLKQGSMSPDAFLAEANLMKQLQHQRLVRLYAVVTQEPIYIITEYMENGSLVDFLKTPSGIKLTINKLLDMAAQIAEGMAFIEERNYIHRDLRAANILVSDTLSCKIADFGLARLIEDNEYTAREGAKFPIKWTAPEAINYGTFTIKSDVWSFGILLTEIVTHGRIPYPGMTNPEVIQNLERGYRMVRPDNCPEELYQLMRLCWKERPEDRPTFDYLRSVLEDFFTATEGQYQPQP
Sequence of Ribosomal protein S6 kinase alpha-3 (Homo sapiens) (P51812 whole entry): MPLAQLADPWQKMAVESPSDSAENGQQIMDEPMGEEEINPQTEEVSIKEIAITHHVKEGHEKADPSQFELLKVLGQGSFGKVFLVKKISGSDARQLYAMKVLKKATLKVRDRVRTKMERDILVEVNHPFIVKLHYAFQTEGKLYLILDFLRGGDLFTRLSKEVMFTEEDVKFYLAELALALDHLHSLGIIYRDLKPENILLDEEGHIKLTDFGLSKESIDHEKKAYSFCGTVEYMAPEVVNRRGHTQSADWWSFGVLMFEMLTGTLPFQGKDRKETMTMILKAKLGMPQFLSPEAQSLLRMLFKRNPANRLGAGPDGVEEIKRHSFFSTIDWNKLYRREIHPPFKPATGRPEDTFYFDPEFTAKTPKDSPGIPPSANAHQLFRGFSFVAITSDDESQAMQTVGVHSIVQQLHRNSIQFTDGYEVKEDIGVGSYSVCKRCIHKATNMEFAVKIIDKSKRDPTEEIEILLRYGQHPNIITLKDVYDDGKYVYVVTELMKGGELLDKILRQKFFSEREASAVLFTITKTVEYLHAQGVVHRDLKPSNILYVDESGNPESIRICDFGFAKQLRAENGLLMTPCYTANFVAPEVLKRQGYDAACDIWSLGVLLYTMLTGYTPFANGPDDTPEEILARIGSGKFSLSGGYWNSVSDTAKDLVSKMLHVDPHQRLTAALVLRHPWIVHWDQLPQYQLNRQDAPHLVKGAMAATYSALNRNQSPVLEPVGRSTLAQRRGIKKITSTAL

inhibition [1]: 3%
fold change (FC) [3]: 0.01
SMILES: CNC(=O)c1ccccc1Oc1nc(Nc2cc(OC)c(OC)c(OC)c2)ncc1Br
fold change (FC) [2]: 0.14

inhibition [4]: 75%
inhibition [5]: 0%
inhibition [6]: 24%
SMILES: CC(C)[C@H](NC(=O)c1cc(-c2cnn3cc(-c4ccc(OCCN5CCCCC5)cc4)cnc23)cs1)C(F)(F)F

fold change (FC) [7]: 0.04
inhibition [8]: 0%
fold change (FC) [9]: 0.05
inhibition [10]: 0%
inhibition [11]: 16%
SMILES: O=C(N[C@@H](C1CC1)C(F)(F)F)c1cc(-c2cnn3cc(-c4ccc(F)cc4)cnc23)cs1
